Key:
Type in all cases: functional
Settings in all cases: read-out: GI
SK-OV-3 = experiment: Antitumor activity against human SK-OV-3 cells assessed as growth inhibition at 10 uM relative to control
How it was run: (§1)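 Drug exposure 48 h at 37 °C, 5% CO2. Adherent cells fixed with cold TCA (10% final), suspension cells with TCA (16% final). Stained with 0.4% SRB in 1% acetic acid, dissolved in 10 mM Tris, A515. Growth relative to time-zero and untreated control.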

HT-29 = experiment: Antitumor activity against human HT-29 cells assessed as growth inhibition at 10 uM relative to control
How it was run: (§2)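 After drug addition, plates were incubated 48 h at 37 °C under 5% CO2. Adherent cells were fixed with cold TCA (10% final, 60 min, 4 °C) and suspension cells with 16% final TCA. Staining used 0.4% SRB in 1% acetic acid, solubilized in 10 mM trizma, read at A515. Percent growth was calculated from time-zero, control and treated absorbances.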

T47D = experiment: Antitumor activity against human T47D cells assessed as growth inhibition at 10 uM relative to control; how it was run: as §1
SW-620 = experiment: Antitumor activity against human SW-620 cells assessed as growth inhibition at 10 uM relative to control; how it was run: as §1
NCI-H322M = experiment: Antitumor activity against human NCI-H322M cells assessed as growth inhibition at 10 uM relative to control; how it was run: as §2
EKVX = experiment: Antitumor activity against human EKVX cells assessed as growth inhibition at 10 uM relative to control; how it was run: as §2
HCT-116 = experiment: Antitumor activity against human HCT-116 cells assessed as growth inhibition at 10 uM relative to control; how it was run: as §2
UO-31 = experiment: Antitumor activity against human UO-31 cells assessed as growth inhibition at 10 uM relative to control; how it was run: as §1
TK-10 = experiment: Antitumor activity against human TK-10 cells assessed as growth inhibition at 10 uM relative to control; how it was run: as §1
KM12 = experiment: Antitumor activity against human KM12 cells assessed as growth inhibition at 10 uM relative to control; how it was run: as §2
SK-MEL-5 = experiment: Antitumor activity against human SK-MEL-5 cells assessed as growth inhibition at 10 uM relative to control; how it was run: as §1
SN12C = experiment: Antitumor activity against human SN12C cells assessed as growth inhibition at 10 uM relative to control; how it was run: as §1
MDA-MB-435 = experiment: Antitumor activity against human MDA-MB-435 cells assessed as growth inhibition at 10 uM relative to control; how it was run: as §2
NCI-H460 = experiment: Antitumor activity against human NCI-H460 cells assessed as growth inhibition at 10 uM relative to control; how it was run: as §2
OVCAR-4 = experiment: Antitumor activity against human OVCAR-4 cells assessed as growth inhibition at 10 uM relative to control; how it was run: as §2
A498 = experiment: Antitumor activity against human A498 cells assessed as growth inhibition at 10 uM relative to control; how it was run: as §2
HOP-92 = experiment: Antitumor activity against human HOP-92 cells assessed as growth inhibition at 10 uM relative to control; how it was run: as §2
NCI-H23 = experiment: Antitumor activity against human NCI-H23 cells assessed as growth inhibition at 10 uM relative to control; how it was run: as §2
SR = experiment: Antitumor activity against human SR cells assessed as growth inhibition at 10 uM relative to control; how it was run: as §1
786-0 = experiment: Antitumor activity against human 786-0 cells assessed as growth inhibition at 10 uM relative to control; how it was run: as §2
HOP-62 = experiment: Antitumor activity against human HOP-62 cells assessed as growth inhibition at 10 uM relative to control; how it was run: as §2
SK-MEL-2 = experiment: Antitumor activity against human SK-MEL-2 cells assessed as growth inhibition at 10 uM relative to control; how it was run: as §2
NCI/ADR-RES = experiment: Antitumor activity against human NCI-ADR-RES cells assessed as growth inhibition at 10 uM relative to control; how it was run: as §2
UACC-62 = experiment: Antitumor activity against human UACC-62 cells assessed as growth inhibition at 10 uM relative to control; how it was run: as §1
SF-539 = experiment: Antitumor activity against human SF-539 cells assessed as growth inhibition at 10 uM relative to control; how it was run: as §2
COLO 205 = experiment: Antitumor activity against human COLO 205 cells assessed as growth inhibition at 10 uM relative to control; how it was run: as §2
UACC-257 = experiment: Antitumor activity against human UACC-257 cells assessed as growth inhibition at 10 uM relative to control; how it was run: as §1
M14 = experiment: Antitumor activity against human M14 cells assessed as growth inhibition at 10 uM relative to control; how it was run: as §2
NCI-H522 = experiment: Antitumor activity against human NCI-H522 cells assessed as growth inhibition at 10 uM relative to control; how it was run: as §2
SF-295 = experiment: Antitumor activity against human SF-295 cells assessed as growth inhibition at 10 uM relative to control; how it was run: as §2
Malme-3M = experiment: Antitumor activity against human Malme-3M cells assessed as growth inhibition at 10 uM relative to control; how it was run: as §2
RXF 393 = experiment: Antitumor activity against human RXF 393 cells assessed as growth inhibition at 10 uM relative to control; how it was run: as §2
SNB-75 = experiment: Antitumor activity against human SNB-75 cells assessed as growth inhibition at 10 uM relative to control; how it was run: as §1
HCC 2998 = experiment: Antitumor activity against human HCC 2998 cells assessed as growth inhibition at 10 uM relative to control; how it was run: as §2
SK-MEL-28 = experiment: Antitumor activity against human SK-MEL-28 cells assessed as growth inhibition at 10 uM relative to control; how it was run: as §1
Hs-578T = experiment: Antitumor activity against human Hs-578T cells assessed as growth inhibition at 10 uM relative to control; how it was run: as §2
CAKI-1 = experiment: Antitumor activity against human CAKI-1 cells assessed as growth inhibition at 10 uM relative to control; how it was run: as §2
OVCAR-5 = experiment: Antitumor activity against human OVCAR-5 cells assessed as growth inhibition at 10 uM relative to control; how it was run: as §2
SNB-19 = experiment: Antitumor activity against human SNB-19 cells assessed as growth inhibition at 10 uM relative to control; how it was run: as §1
MDA-MB-231 = experiment: Antitumor activity against human MDA-MB-231 cells assessed as growth inhibition at 10 uM relative to control; how it was run: as §2
U-251 = experiment: Antitumor activity against human U-251 cells assessed as growth inhibition at 10 uM relative to control; how it was run: as §1
SF-268 = experiment: Antitumor activity against human SF-268 cells assessed as growth inhibition at 10 uM relative to control; how it was run: as §2
RPMI-8226 = experiment: Antitumor activity against human RPMI-8226 cells assessed as growth inhibition at 10 uM relative to control; how it was run: as §2
NCI-H226 = experiment: Antitumor activity against human NCI-H226 cells assessed as growth inhibition at 10 uM relative to control; how it was run: as §2
HL-60 = experiment: Antitumor activity against human HL-60 cells assessed as growth inhibition at 10 uM relative to control; how it was run: as §2
IGROV-1 = experiment: Antitumor activity against human IGROV-1 cells assessed as growth inhibition at 10 uM relative to control; how it was run: as §2

Cc1cc(C)n(-c2nc(-c3ccc(Cl)cc3)c(C#N)c(N3CCOCC3)n2)n1
inhibition of growth at 10 µM (SK-OV-3): 15.2%
inhibition of growth at 10 µM (HT-29): < 1%
inhibition of growth at 10 µM (T47D): 22.1%
inhibition of growth at 10 µM (SW-620): < 1%
inhibition of growth at 10 µM (NCI-H322M): < 1%
inhibition of growth at 10 µM (EKVX): 34.9%
inhibition of growth at 10 µM (HCT-116): 17%
inhibition of growth at 10 µM (UO-31): 45.2%
inhibition of growth at 10 µM (TK-10): < 1%
inhibition of growth at 10 µM (KM12): < 1%
inhibition of growth at 10 µM (SK-MEL-5): 14.5%
inhibition of growth at 10 µM (SN12C): 12.8%
inhibition of growth at 10 µM (MDA-MB-435): < 1%
inhibition of growth at 10 µM (NCI-H460): < 1%
inhibition of growth at 10 µM (OVCAR-4): < 1%
inhibition of growth at 10 µM (A498): 46.3%
inhibition of growth at 10 µM (HOP-92): 24.7%
inhibition of growth at 10 µM (NCI-H23): 16%
inhibition of growth at 10 µM (SR): < 1%
inhibition of growth at 10 µM (786-0): 15.2%
inhibition of growth at 10 µM (HOP-62): 19.9%
inhibition of growth at 10 µM (SK-MEL-2): < 1%
inhibition of growth at 10 µM (NCI/ADR-RES): 10.6%
inhibition of growth at 10 µM (UACC-62): < 1%
inhibition of growth at 10 µM (SF-539): 16%
inhibition of growth at 10 µM (COLO 205): 18.9%
inhibition of growth at 10 µM (UACC-257): < 1%
inhibition of growth at 10 µM (M14): < 1%
inhibition of growth at 10 µM (NCI-H522): 14.3%
inhibition of growth at 10 µM (SF-295): < 1%
inhibition of growth at 10 µM (Malme-3M): < 1%
inhibition of growth at 10 µM (RXF 393): 30.5%
inhibition of growth at 10 µM (SNB-75): 40.1%
inhibition of growth at 10 µM (HCC 2998): < 1%
inhibition of growth at 10 µM (SK-MEL-28): < 1%
inhibition of growth at 10 µM (Hs-578T): 12.3%
inhibition of growth at 10 µM (CAKI-1): 28.1%
inhibition of growth at 10 µM (OVCAR-5): < 1%
inhibition of growth at 10 µM (SNB-19): 14.2%
inhibition of growth at 10 µM (MDA-MB-231): 28.8%
inhibition of growth at 10 µM (U-251): < 1%
inhibition of growth at 10 µM (SF-268): 14.4%
inhibition of growth at 10 µM (RPMI-8226): 15.4%
inhibition of growth at 10 µM (NCI-H226): 14%
inhibition of growth at 10 µM (HL-60): < 1%
inhibition of growth at 10 µM (IGROV-1): 23.4%
